# PostGolgi ctrl: growth inhibition of yeast control strain, primary screen, counter-screen for post-Golgi transport modulator project; efflux-deficient yeast background strain, growth absorbance A615, 16 h; inhibition, % at 10 µM; 98,000 compounds, 5% hits
# E coli WT exp: growth inhibitors of wild-type E. coli, primary screen, strain BW25113, expanded library, OD600 | AID 710, 2007 | 98,000 compounds, 0.15% hits | OD600 absorbance | growth inhibition, % at 100 µM;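 active = growth inhibition above about 50% at one test dose, limit read from the data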;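 note: growth measured after 20 h incubation at 37 °C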
# Ecoli tolC: growth inhibitors of E. coli tolC mutant, primary screen, strain BW25113 ΔtolC::kan, 384-well | OD615 | growth inhibition, % at 10 µM (by protocol) | 65,000 compounds, 2.2% hits | AID 573, 2007;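 active = growth inhibition at or above a cutoff equal to the mean over every tested compound plus 3 SD, cut at about 60% in these data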;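 note: growth measured after 20 h incubation at 37 °C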
#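 Signal: optical density read at 615 nm; Assay system: E. coli ΔtolC::kan strain BW25113; Times: 20 h incubation with compound, 37 °C; Dosing: 10 µM final, single dose.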
# Cav3 T inh: Cav3.2 calcium influx blockers – cell-based, Fluo-4 calcium fluorescence, FDSS, MLSMR library, primary screen; Voltage-dependent T-type calcium channel subunit alpha-1H (Homo sapiens), O95180; AID 449739, 2010; B-score at 10 µM; Cav3.2-expressing cells; hits give low values; 100,000 compounds, 4% hits;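 active = single-dose well whose peak fluorescence ratio is a statistical outlier from its plate by either plate-standardised score or position-corrected B-score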
# PTK2B oligo ant: antagonists of Pyk2 self-association, primary screen, Q293 cells, FERM NanoBiT luminescence, HTS; hits give low values; z-score (the deposit names both 25 µM and 10 µM); 99,000 compounds, 0.83% hits; AID 1347419, 2020;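 active = Z-score of -3 or lower, scaled per plate to the spread of control and sample wells; inactive = z-score above -3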;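 note: negative z-score means lost luminescence so less FERM oligomerization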
# PostGolgi yeast: phenotypic screen on post-Golgi transport, primary screen; post-Golgi transport phenotypic cell assay; 98,000 compounds, 0.9% hits; inhibition, % at 10 µM;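 note: yeast cells grown in 1536-well plates; yeast grown about 18 h at 30C before absorbance read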
# Active calls of the source: *; . = no result given. The list is not random: actives were taken first. Their share in the collection is about 8.7%. Cut-off read from the data, not from the text of the source, unless noted: active = inhibition above about 30%; inactive = the rest.
SMILES,PostGolgi ctrl,E coli WT exp,Ecoli tolC,Cav3 T inh,PTK2B oligo ant,PostGolgi yeast
Cc1cccc(C(=O)N/N=C/c2ccc(OCC(=O)N3CCCCC3)cc2)c1,10,3,.,-0.32,-0.79,7
Cc1ccc2nc(/C(C#N)=C\c3cc(C)n(-c4cccc([N+](=O)[O-])c4)c3C)[nH]c2c1,25,-14,.,-6.1*,-0.06,28
CCOc1ccc(N(CC(=O)Nc2cccc(Cl)c2)S(=O)(=O)c2c(C)noc2C)cc1,45*,3,73*,-2.2,.,7
Cc1cc(Cl)cc(Cl)c1OCCOc1cccc2cccnc12,32*,-5,.,-0.14,0.6,-10
CCOC(=O)C1CCN(CC(O)COc2ccc(C(C)=O)cc2)CC1 (stereo not drawn),-1,8,-6,0.67,.,0
O=C(Nc1nncs1)C1c2ccccc2Oc2ccccc21,0,-9,-22,0.74,-2.3,5
CN1CCCN(C(=O)Cc2c(Cl)cccc2Cl)c2nc3ccccc3nc21,43*,-11,70*,-3.5,-0.23,1
COc1ccc(C(=O)/C=C\N2CCOCC2)cc1,5,-2,-2,0.25,0.32,5
N#Cc1c(NC(=O)c2ccccc2Cl)n(Cc2ccccc2)c2nc3ccccc3nc12,.,.,.,.,-2.5,.
CCc1nc2ccccc2c(=O)n1NC(=O)c1c(O)c2ccccc2[nH]c1=O,-4,-8,85*,-2.3,-0.64,-5
CCOC(=O)N1CCN(C(=O)Cn2ncn3nc(-c4cccs4)cc3c2=O)CC1,3,-11,-11,0.63,0.92,-1
Cn1c(=O)c2c(nc(NCc3ccco3)n2C/C=C/c2ccccc2)n(C)c1=O,.,.,-5,-1.5,-3*,.
O=C(Nc1cc(Sc2ccccn2)cc([N+](=O)[O-])c1)c1ccc([N+](=O)[O-])cc1,-4,-8,.,.,-1.7,1
Cc1cccc2sc(NC(=O)CN(C)S(=O)(=O)c3ccc(Br)s3)nc12,70*,-10,92*,.,-2.7,4
COc1cc(/C=C2\S/C(=N/S(=O)(=O)c3ccc(C)cc3)NC2=O)c([N+](=O)[O-])cc1OC,.,.,.,-5.3*,0.81,.
Cc1nn(-c2ccccc2)c(Cl)c1C(=O)Nc1nnc(C2CCCCC2)s1,1,-11,.,-4.4*,-0.54,-3
COc1ccc(NC(=O)C2CCCN2S(=O)(=O)c2ccc3c(c2)CCC(=O)N3)cc1 (stereo not drawn),9,1,-12,-4.1*,.,2
Clc1ccc(OCCOCCN2CCCCC2)c(Br)c1,26,16,.,0.61,0.25,42*
C=C1CCN([C@@H](CC(C)C)C(=O)NCCC(C)C)S(=O)(=O)c2ccccc21,.,.,.,-1.6,.,.
CCOc1cc(S(=O)(=O)NC2CCCCCC2)ccc1F,40*,10,60,-3.2,-1,12
CC(C)=C1SC(N2CCCCC2)=NC1=O,-4,0,.,0.91,-0.11,-2
COCCN(CC(=O)Nc1ccccc1)S(=O)(=O)c1ccc(S(=O)(=O)N2CCCC2)cc1,11,-1,-19,0.52,0.24,-5
CC(=O)NC(=S)Nc1ccc(NC(=O)COc2ccc(Cl)cc2Cl)cc1,5,-13,.,-0.63,3.8,-3
CCOC(=O)c1cc2c(=O)n(C)c3ccccc3c2s1,.,.,6,.,.,.
CNS(=O)(=O)c1cccc(C(=O)OCc2cc(Cl)cc3c2OCOC3)c1,19,-18,28,-4.2*,-0.45,-1
SMILES,PostGolgi ctrl,E coli WT exp,Ecoli tolC,Cav3 T inh,PTK2B oligo ant,PostGolgi yeast
COc1ccccc1C(=O)Nc1nc(-c2ccc3c(c2)OCCO3)cs1,.,.,.,0.25,.,.
Cc1ccc(C)c(S(=O)(=O)Nc2ccccc2C(=O)Nc2ccccc2N2CCOCC2)c1,14,-15,.,-4.9*,-2.2,9
Cc1cc(C)cc(Oc2nc(-c3ccccc3)cc(C)c2S(C)(=O)=O)c1,45*,-8,.,-2.3,-1.6,0
O=C(CCl)c1ccc(Cc2ncc(C(F)(F)F)cc2Cl)s1,28,25,.,1.9,-0.65,86*
COc1ccccc1NC(=O)c1ccc(N)cc1,0,2,-2,-4.2*,-0.51,-3
COc1cccc(NC(=O)c2ccc(-n3cccn3)nc2)c1,-6,-3,.,1.5,0.36,11
COc1ccc(-n2c(Cc3cccn3C)nnc2SCC(=O)Nc2nccs2)cc1,11,-6,4,-6*,.,1
O=c1c2ccccc2nnn1CSc1nnc(C2COc3ccccc3O2)n1-c1ccccc1 (stereo not drawn),20,-13,18,-6.1*,-0.48,0
CCOC(=O)c1cnc(-n2nc(C)cc2C)nc1N(CC)CC,18,-3,63*,-3,0.36,0
Oc1ccc(-c2nc3ccccn3c2NCc2ccco2)cc1,4,0,.,0.11,0.1,-3
O=C(C[n+]1cccc(NC(=O)c2ccccc2)c1)c1ccccc1,3,10,.,.,0.17,5
COc1ccc(CCN2C(=O)C(O)=C(C(C)=O)C2c2ccccc2OC)cc1OC (stereo not drawn),-1,1,.,1.3,0.19,-2
Cc1sc2nc(SCC(=O)C(C)(C)C)n(Cc3ccco3)c(=O)c2c1C,39*,-15,.,-0.81,-0.06,2
Oc1ccccc1C1=Nc2nc3ccccc3n2C(c2ccccc2)C1 (stereo not drawn),18,-14,55,-7.8*,-0.22,-2
COc1ccc(-c2cc(-c3c(O)c(OC)c4occc4c3OC)[nH]n2)cc1,56*,11,.,-2.4,-1.3,16
CCOc1ccc(S(=O)(=O)NCc2ccco2)cc1,1,4,.,0.39,-0.3,6
CCCC(=O)N1CCN(c2ccc(NC(=O)c3cc4ccccc4o3)cc2Cl)CC1,50*,-6,50,-2.7,-2.7,86*
Cc1ccccc1N=C1N=C(N)c2ccccc21,.,.,.,.,0.87,.
CCCn1c(SCC(=O)Nc2ccccc2Oc2ccccc2)n[nH]c1=O,0,4,.,0.83,0.12,-8
Cc1ccc(C(C(=O)NC2CCCCC2)N(Cc2ccco2)C(=O)Cn2cnc3ccccc32)cc1 (stereo not drawn),.,.,.,-5.1*,-1.1,.
CC(C)c1cc(=O)oc2c3c4c(cc12)CCCN4CCC3,-1,1,23,-3.9*,2.5,13
CCC1=C(OC(=O)N(CC)CC)N2C(=O)OC(=NCCc3c[nH]c4ccccc34)[C@]2(Cc2ccccc2)[C@H]2C1=CC[C@H]1C(=O)N(C)C(=O)[C@H]12,.,.,.,-0.33,.,.
Cc1ccc(C)c(NC(=O)c2ccccc2O)c1,10,3,80*,-2.7,-1,11
CCc1ccc(OCc2ccc(C(=O)NCc3ccccn3)o2)cc1,5,11,24,-3.9*,1.4,-2
CCn1cc(C(=O)NC2CCCCC2C)c(=O)c2ccc(C)nc21 (stereo not drawn),15,92*,100*,-0.84,0.02,19
Cc1ccc(N2C(=O)CC(n3nc(C)cc3C)C2=O)cc1 (stereo not drawn),7,-10,.,0.11,0.46,-10

# Assay outcomes deposited in PubChem BioAssay by several laboratories.
